We go through 13 compounds from PubChem BioAssay.

Activity calls are given as the source filed them.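 The calls were made as follows, unless noted: active = visually confirmed hit in the image check and inhibition above 20%; inconclusive = visually confirmed hit but inhibition not above 20%; inactive = no visual hit in the image check.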

A short description of assay [1]: inhibitors of TNFa-induced NFkB p65 translocation, primary screen, imaging, HUVEC, MLSMR starter and 10KST1 sets (AID 438;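 active = inhibition above 20% together with a positive visual image hit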;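 also: compound added about 3h40 before a 20 min TNFalpha stimulation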;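 as to inhibition: signal is the nuclear over cytoplasmic p65 intensity ratio per well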). Conditions: HUVEC TNFa-induced p65 nuclear translocation; cell count: measured here: nuclei count (cytotoxicity indicator), at 2.08 µM; inhibition: at 2 µM, stronger effect = higher value, 0% TNFa-plus-vehicle, 100% no-TNFa wells.
A short description of assay [2]: reduction of polyQ htt aggregates in cells – imaging, exon1htt(103Q)mCFP cells, high-content imaging, primary screen (AID 483;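 active = visual image review flags a hit and inhibition of aggregation exceeds 20%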;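 also: compound exposure lasted 3 days before fixation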;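 as to nuclei count: percent of the per-plate median nuclei count of sample wells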). Particulars: exon1htt(103Q)mCFP cell line, aggregate imaging, at 2 µM; inhibition of aggregation: stronger effect = higher value; nuclei count: measured here: cell count, toxicity.
Assay [3] in a line: endothelial E-selectin expression blockers – imaging, HUVEC, immunofluorescence, MLSMR starter and 10KST1 sets, primary screen (AID 487).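 As to inhibition: signal is fraction of cell area covered by stained E-selectin grains.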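 As to nuclei count: 100% = median nuclei count of all wells on the same plate.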 Particulars: HUVEC TNFalpha-induced E-selectin immunofluorescence imaging, at 2 µM; inhibition: stronger effect = higher value; nuclei count: measured here: cell number, toxicity.
For assay [4], the target named is Voltage-gated potassium channel subunit beta-2 (Rattus norvegicus) (UniProt P62483). Briefly: inhibitors of rat Kvbeta2 reductase activity – biochemical, NADPH fluorescence, primary screen (AID 622;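 active = fluorescence slope higher than the sample average by over 3 SD, cut at about -0.22 in these data, passing the limit was not always enough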;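 also: slope of raw intensity against log time taken from 70 to 1610 s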). Particulars: recombinant KvBeta, 4-cyanobenzaldehyde reduction, at 10 µM, stronger effect = higher value.
For assay [5] the target is unchanged. The experiment in a line: enhancers of rat Kvbeta2 NADPH turnover – biochemical, NADPH fluorescence, primary screen (AID 623;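 active = NADPH fluorescence slope more negative than the mean of all samples by about 3 SD, 99.7% confidence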;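 also: fluorescence intensity change per second fitted from 20 to 320 s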). Particulars: Recombinant KvBeta, NADPH fluorescence decrease slope, 10 min; at 10 µM; stronger effect = lower value.
For assay [6], the target named is Muscarinic acetylcholine receptor M4 (Homo sapiens) (UniProt P08173). The experiment in a line: M4-linked GIRK flux change, two-sided – cell-based, HEK293 M4/GIRK, thallium flux, BTC-AM, M4 allosteric agonist project, primary screen (AID 625;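 active = fluorescence slope after compound addition differing from the mean of all tested samples at 99.7% confidence, mostly higher but some lower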;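 also: thallium influx through GIRK channels coupled to M4 in HEK293 cells with BTC-AM dye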). Conditions: at 10 µM, actives lie on both sides. Summed up: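 Assay system: HEK293 cells with M4 receptor and GIRK channels / Controls: carbachol and DMSO controls / Schedule: 1 h dye loading, 2 min kinetic read / Technique: kinetic fluorescence with BTC-AM dye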

Assay [7] in a line: blockers of RIG-like receptor reporter activation – cell-based, Sendai virus stimulus, luciferase, 10K MLSCN set, TLR/RLR signaling modifier project, primary screen (AID 602276;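 active = inhibition at or above 50% at 10 µM; inactive = inhibition below 50%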;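 also: firefly luciferase from ISG56 promoter only with Renilla not read in this screen; 0% = Sendai virus plus DMSO and 100% = medium plus DMSO without virus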). Conditions: HEK293 RL24 IRF3 luciferase reporter, at 10 µM, stronger effect = higher value. A general note: Reporter assays use an easily measured gene product as a stand-in for the process of interest.
A short description of assay [8]: TLR3 IRF3 reporter activation blockers – cell-based, poly I:C stimulus, luciferase, 10K MLSCN set, primary screen (AID 602277;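 active = inhibition of the reporter signal at or above 50%; inactive = inhibition below 50%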). Conditions: HEK293-TLR3 RL24 IRF3 luciferase reporter, at 10 µM, stronger effect = higher value.

Chain of Voltage-gated potassium channel subunit beta-2 (Rattus norvegicus) (P62483 whole entry, looked up): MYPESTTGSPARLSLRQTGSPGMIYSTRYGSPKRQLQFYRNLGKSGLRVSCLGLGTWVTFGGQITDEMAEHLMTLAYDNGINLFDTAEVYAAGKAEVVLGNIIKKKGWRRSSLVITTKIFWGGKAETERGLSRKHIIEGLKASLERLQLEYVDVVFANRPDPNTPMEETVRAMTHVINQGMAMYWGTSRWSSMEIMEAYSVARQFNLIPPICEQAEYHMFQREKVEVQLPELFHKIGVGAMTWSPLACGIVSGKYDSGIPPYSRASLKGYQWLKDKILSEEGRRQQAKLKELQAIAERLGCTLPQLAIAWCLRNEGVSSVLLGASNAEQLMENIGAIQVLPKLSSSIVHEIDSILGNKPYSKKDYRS
Chain of Muscarinic acetylcholine receptor M4 (Homo sapiens) (P08173 whole entry, looked up): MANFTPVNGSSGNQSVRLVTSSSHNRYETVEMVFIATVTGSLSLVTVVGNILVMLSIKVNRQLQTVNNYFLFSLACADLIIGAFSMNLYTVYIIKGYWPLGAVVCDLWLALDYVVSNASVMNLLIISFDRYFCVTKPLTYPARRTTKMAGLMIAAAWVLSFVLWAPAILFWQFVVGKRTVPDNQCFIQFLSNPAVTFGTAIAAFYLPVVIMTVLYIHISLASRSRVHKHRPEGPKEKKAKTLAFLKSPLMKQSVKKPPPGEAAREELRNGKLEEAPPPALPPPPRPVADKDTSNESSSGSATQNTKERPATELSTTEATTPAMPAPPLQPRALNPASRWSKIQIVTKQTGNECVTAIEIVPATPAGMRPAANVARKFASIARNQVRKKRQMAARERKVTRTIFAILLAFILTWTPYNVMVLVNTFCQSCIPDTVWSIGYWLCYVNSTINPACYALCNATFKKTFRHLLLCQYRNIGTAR

As usually defined, the inhibition is the relative decrease from the control value, in per cent. `CC1(C)CC(=O)c2cc(OCC(=O)NCCCN3CCN(c4ccccc4F)CC3)ccc2O1`: the cell count in assay [1] stood at 398. In addition, the inhibition in assay [1] was 5.8% (inactive); in assay [3], -156% (inactive); in assay [7], 9.74% (inactive); in assay [8], 2.15% (inactive). Besides, the inhibition of aggregation in assay [2] was -2% (inactive). In addition, the nuclei count came out at 91.6% in assay [2] and 103% in assay [3]. The values for the fluorescence slope in assay [4] and in assay [6] were -0.366 (inactive) and 0.00645 (inactive), respectively. For the same compound, the NADPH fluorescence slope in assay [5] was 3e-05 (inactive).

Regarding `Cc1nc2ccccc2c(=O)n1NC(=O)c1c(O)c2c(n(CC(C)C)c1=O)CCCC2`, the cell count in assay [1] is 439. The inhibition was 4% (inactive) in assay [1], 21.1% (inactive) in assay [3], 18.5% (inactive) in assay [7] and 13.4% (inactive) in assay [8]. The inhibition of aggregation in assay [2] is 9.9% (inactive). Besides, the nuclei count in assay [2] turned out to be 76.7%; in assay [3] it was 101%. Also, the fluorescence slope in assay [4] is -0.558 (inactive); in assay [6], 0.00523 (inactive). The NADPH fluorescence slope in assay [5] is -5e-05 (inactive).

For the compound `C=CCOc1cccc(C2/C(=C(\O)c3ccc(F)cc3)C(=O)C(=O)N2CCN(C)C)c1` (stereo not drawn), in assay [1], the cell count is 699. Also, the inhibition was -12.1% (inactive) in assay [1], 33.3% (inactive) in assay [3], 8.26% (inactive) in assay [7] and 15.2% (inactive) in assay [8]. In addition, the inhibition of aggregation in assay [2] is 20.1% (inactive). Also, the nuclei count was found to be 82.8% in assay [2] and 99.1% in assay [3]. Further, the fluorescence slope in assay [4] was -0.493 (inactive); in assay [6] it was 0.00287 (inactive). Moreover, in assay [5], the NADPH fluorescence slope was -0.000177 (inactive).

Regarding `Brc1ccc(-c2nnc3sc(CN4CCC5(CC4)OCCO5)cn23)cc1`, the cell count in assay [1] turned out to be 414. Further, the inhibition was 3.2% (inactive) in assay [1], -185% (inactive) in assay [3], 11.1% (inactive) in assay [7] and 14% (inactive) in assay [8]. The inhibition of aggregation in assay [2] is -6.9% (inactive). The nuclei count was determined as 112% in assay [2] and 130% in assay [3]. In addition, the figures for the fluorescence slope in assay [4] and in assay [6] were -0.57 (inactive) and 0.00615 (inactive), respectively. Further, the NADPH fluorescence slope in assay [5] is -1.2e-05 (inactive).

As to `CCOc1ccc2c(c1)sc1nc(C(=O)OC)cc(=O)n12`, in assay [1], the cell count was 432. Besides, the inhibition was 7.5% (inactive) in assay [1], -0.5% (inactive) in assay [3], 13.7% (inactive) in assay [7] and 19.3% (inactive) in assay [8]. Further, in assay [2], the inhibition of aggregation was -10.2% (inactive). The values for the nuclei count in assay [2] and in assay [3] were 109% and 108%, respectively. The fluorescence slope in assay [4] is -0.175 (inactive); in assay [6], 0.00476 (inactive). Further, the NADPH fluorescence slope in assay [5] was -1.7e-05 (inactive).

For `CCn1cc(C(=O)Nc2cc3c(cc2NC(C)=O)OCCO3)c(=O)c2ccc(C)nc21`, the cell count in assay [1] came out at 315. Besides, the inhibition in assay [1] is 5.7% (inactive); in assay [3], -39.4% (inactive); in assay [7], 18.1% (inactive); in assay [8] it was 16.9% (inactive). Further, in assay [2], the inhibition of aggregation was -17.4% (inactive). In addition, the nuclei count amounted to 114% in assay [2] and 115% in assay [3]. In addition, the fluorescence slope is -0.49 (inactive) in assay [4] and 0.00463 (inactive) in assay [6]. In addition, in assay [5], the NADPH fluorescence slope is -0.000144 (active).

Turning to `O=C(CC1CCCCC1)NCc1ccccn1`, the cell count in assay [1] is 595. Moreover, the inhibition in assay [1] is 4.1% (inactive); in assay [3], -42.2% (inactive); in assay [7], 11.5% (inactive); in assay [8], 12.6% (inactive). Also, in assay [2], the inhibition of aggregation was 11.3% (inactive). Moreover, the nuclei count in assay [2] was 94.6%; in assay [3], 116%. Further, the fluorescence slope in assay [4] was -0.462 (inactive); in assay [6] it was 0.00493 (inactive). The NADPH fluorescence slope in assay [5] was -5.1e-05 (inactive).

Take `Cc1ccc(Nc2cc(C)nc3nnnn23)cc1`: in assay [1], the cell count turned out to be 415. In addition, the inhibition is 0.6% (inactive) in assay [1], 29.5% (inactive) in assay [3], 7.18% (inactive) in assay [7] and 6.33% (inactive) in assay [8]. Moreover, the inhibition of aggregation in assay [2] was 1.1% (inactive). For the same compound, the nuclei count came to 100% in assay [2] and 92.2% in assay [3]. Besides, the fluorescence slope in assay [4] is -0.559 (inactive); in assay [6], 0.00637 (inactive). For the same compound, the NADPH fluorescence slope in assay [5] is -6.9e-05 (inactive).

`CC(=O)OC(C(=O)NCc1ccco1)c1cccnc1` (stereo not drawn): the cell count in assay [1] stood at 609. For the same compound, the inhibition in assay [1] is -36.2% (inactive); in assay [3], -9.7% (inactive); in assay [7], 13% (inactive); in assay [8], 15.9% (inactive). Further, in assay [2], the inhibition of aggregation was -14.7% (inactive). Also, the nuclei count in assay [2] was found to be 105%; in assay [3] it was 135%. Also, the fluorescence slope in assay [4] is -0.553 (inactive); in assay [6] it was 0.00644 (inactive). Also, the NADPH fluorescence slope in assay [5] was -7.1e-05 (inactive).

Turning to `CCOc1cc2[nH]c(=O)n(CCCCC(=O)N3CCCCCC3)c(=O)c2cc1OCC`, the cell count in assay [1] was determined as 218. Also, the inhibition was 2.2% (inactive) in assay [1], 14.4% (inactive) in assay [3], 14.3% (inactive) in assay [7] and 18.4% (inactive) in assay [8]. Also, the inhibition of aggregation in assay [2] is 4.8% (inactive). Moreover, the nuclei count in assay [2] came out at 86.8%; in assay [3], 89.8%. Also, the values for the fluorescence slope in assay [4] and in assay [6] were -0.437 (inactive) and 0.00663 (inactive), respectively. For the same compound, the NADPH fluorescence slope in assay [5] was -0.00041 (inactive).

Turning to `CN(c1cccc(NC(=O)COc2ccccc2)c1)S(C)(=O)=O`, the cell count in assay [1] amounted to 226. Moreover, the inhibition in assay [1] was 7.2% (inactive); in assay [3], -143% (inactive); in assay [7], -58.9% (inactive); in assay [8] it was -120% (inactive). The inhibition of aggregation in assay [2] was 21.6% (inactive). Besides, the nuclei count worked out at 91.6% in assay [2] and 111% in assay [3]. Also, the fluorescence slope in assay [4] was -0.49 (inactive); in assay [6] it was 0.00411 (inactive). Further, the NADPH fluorescence slope in assay [5] was 6.4e-05 (inactive).

On to `COC(=O)c1[nH]c(C)c(/C(O)=C2\C(=O)C(=O)N(CCCN3CCOCC3)C2c2ccccn2)c1C` (stereo not drawn), for which the cell count in assay [1] stood at 814. Besides, the inhibition was 0.6% (inactive) in assay [1], -1.3% (inactive) in assay [3], 12.3% (inactive) in assay [7] and 9.49% (inactive) in assay [8]. In addition, the inhibition of aggregation in assay [2] is 14.2% (inactive). In addition, the figures for the nuclei count in assay [2] and in assay [3] were 110% and 113%, respectively. Also, the values for the fluorescence slope in assay [4] and in assay [6] were -0.473 (inactive) and 0.00368 (inactive), respectively. The NADPH fluorescence slope in assay [5] was -2.7e-06 (inactive).

`O=C1CC(c2ccco2)=Nc2ccccc2N1`: the cell count in assay [1] is 195. Besides, the inhibition in assay [1] was -13.4% (inactive); in assay [3], 9.4% (inactive); in assay [7] it was -1.5% (inactive); in assay [8] it was -5.46% (inactive). Further, the inhibition of aggregation in assay [2] was 7.9% (inactive). For the same compound, the nuclei count in assay [2] came out at 78.3%; in assay [3], 84.6%. The values for the fluorescence slope in assay [4] and in assay [6] were -0.573 (inactive) and 0.00527 (inactive), respectively. Moreover, in assay [5], the NADPH fluorescence slope was 1.4e-05 (inactive).
